Our source for the Activity values is ChEMBL document CHEMBL1140884, “Oligodeoxyribonucleotide-based antagonists for Toll-like receptors 7 and 9” (2009).

The source made the active and inactive calls. The calls are words filed in the database; no cut-off is given here.

Experiment [1] addresses T1, Toll-like receptor 9 (Mus musculus) (UniProt Q9EQU3).
T1 sequence (whole entry): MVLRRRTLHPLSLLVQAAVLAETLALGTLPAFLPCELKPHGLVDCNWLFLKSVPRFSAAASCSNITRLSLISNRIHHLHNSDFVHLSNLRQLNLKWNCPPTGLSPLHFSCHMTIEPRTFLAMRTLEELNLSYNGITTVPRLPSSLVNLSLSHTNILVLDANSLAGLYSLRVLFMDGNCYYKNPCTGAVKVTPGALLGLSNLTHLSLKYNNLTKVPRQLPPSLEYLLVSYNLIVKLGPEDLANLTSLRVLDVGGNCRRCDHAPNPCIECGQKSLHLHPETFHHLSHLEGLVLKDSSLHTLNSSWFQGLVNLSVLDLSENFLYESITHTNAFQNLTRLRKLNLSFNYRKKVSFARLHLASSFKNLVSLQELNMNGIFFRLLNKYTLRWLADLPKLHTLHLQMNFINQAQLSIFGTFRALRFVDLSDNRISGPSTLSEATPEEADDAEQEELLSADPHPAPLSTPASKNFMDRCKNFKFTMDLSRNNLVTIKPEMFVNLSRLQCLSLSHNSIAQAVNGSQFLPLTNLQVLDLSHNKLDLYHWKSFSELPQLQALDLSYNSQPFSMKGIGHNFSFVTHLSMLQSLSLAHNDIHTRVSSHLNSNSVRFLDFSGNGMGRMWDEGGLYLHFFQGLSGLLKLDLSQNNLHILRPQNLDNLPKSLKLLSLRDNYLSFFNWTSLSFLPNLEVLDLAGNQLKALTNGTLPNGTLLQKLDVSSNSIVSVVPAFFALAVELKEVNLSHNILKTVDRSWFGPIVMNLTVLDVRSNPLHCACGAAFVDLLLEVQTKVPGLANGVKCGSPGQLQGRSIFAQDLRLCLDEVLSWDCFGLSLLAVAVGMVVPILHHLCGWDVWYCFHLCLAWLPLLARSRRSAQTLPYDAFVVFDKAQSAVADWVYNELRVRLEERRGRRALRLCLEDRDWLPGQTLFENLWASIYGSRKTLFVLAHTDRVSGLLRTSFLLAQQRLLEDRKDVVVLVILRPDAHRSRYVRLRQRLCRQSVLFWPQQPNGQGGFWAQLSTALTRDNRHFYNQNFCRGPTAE
Briefly: Antagonist activity at mouse TLR9 expressed in HEK293 cells assessed as inhibition of 5'-CTATCTGTCGTTCTCTGT-3'-induced NF-kappaB activation by SEAP reporter gene assay. It counts as functional, cell-based. Summed up: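 Mouse TLR9-HEK293 cells were transfected with a SEAP reporter for 6 h. They were then stimulated for 18 h with agonist (0.25 or 0.5 µg/mL) plus increasing antagonist concentrations or set agonist:antagonist ratios. Quanti-Blue read-out, reported as % NF-κB activity with agonist alone as 100%.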
A general note: Reporter assays use an easily measured gene product as a stand-in for the process of interest.

Another experiment has as its system PBMC. Description: Inhibition of 5'-TCTGTCRTTCT-X-TCTTRCTGTCT-5'-induced human PBMC proliferation treated 72 hrs before induction. It counts as functional, cell-based.
Experiment [2] concerns the target T1, Toll-like receptor 9 (Mus musculus). Briefly: Agonist activity at mouse TLR9 expressed in HEK293 cells assessed as activation of NF-kappaB at 10 ug/mL by SEAP reporter gene assay. It counts as functional, cell-based. Summed up: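 HEK293 cells stably expressing mouse TLR9 were transiently transfected with a SEAP reporter for 6 h. Compounds were added at 10 µg/mL for 18 h. SEAP was read with Quanti-Blue substrate and expressed as fold change in NF-κB activity.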

Experiment [3] has as its system Mus musculus. Description: Induction of IP10 secretion in C57BL/6 mouse at 0.25 mg/kg, sc. Type of experiment: functional, organism-based. On the set-up: dose 0.25 mg/kg. The essentials:
(§1)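 Female C57BL/6 mice, 6–8 weeks old (n=3), were injected sc with single compounds at 0.25 or 20 mg/kg. Serum was collected by retro-orbital bleed 2 h later and cytokines were measured by Luminex mouse 20-plex assay.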

Experiment [4] has as its target T1, Toll-like receptor 9 (Mus musculus). Briefly: Agonist activity at TLR9 in mouse J774 cells assessed as of NF-kappaB activation. Type of experiment: functional, cell-based. Summed up:
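Murine J774 macrophages grown in DMEM with 10% FBS and plated at 5×10^6 cells/well. Nuclear extracts taken 1 h after agonist addition. NF-κB detected by EMSA on native polyacrylamide gels with autoradiography.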

For experiment [5], the system named is Mus musculus. Briefly: Induction of cytokine MCP1 secretion in C57BL/6 mouse at 0.25 mg/kg, sc. Type of experiment: functional, organism-based. On the set-up: dose 0.25 mg/kg. The essentials: as §1
The test system of experiment [6] is Mus musculus. Description: Induction of IL6 secretion in C57BL/6 mouse at 0.25 mg/kg, sc. It counts as functional, organism-based. On the set-up: dose 0.25 mg/kg. Summed up:
as §1

The test system of experiment [7] is Mus musculus. Description: Induction of IL12 secretion in C57BL/6 mouse at 0.25 mg/kg, sc. On the set-up: dose 0.25 mg/kg. Type of experiment: functional, organism-based. The essentials: as §1
The subject of experiment [8] is Mus musculus. Description: Induction of cytokine KC secretion in C57BL/6 mouse at 0.25 mg/kg, sc. It counts as functional, organism-based. On the set-up: dose 0.25 mg/kg. The essentials: as §1
The subject of experiment [9] is Mus musculus. Description: Induction of cytokine MIG secretion in C57BL/6 mouse at 0.25 mg/kg, sc. Type of experiment: functional, organism-based. On the set-up: dose 0.25 mg/kg. The essentials:
as §1

The test system of experiment [10] is Mus musculus. Briefly: Induction of IL10 secretion in C57BL/6 mouse at 0.25 mg/kg, sc. It counts as functional, organism-based. On the set-up: dose 0.25 mg/kg. Summed up:
as §1

Experiment [11] deals with Mus musculus. Briefly: Inhibition of 5'-TCTGACRTTCT-X-TCTTRCAGTCT-3'-induced IL12 production in C57BL/6 mouse at 10 mg/kg, sc. Type of experiment: functional, organism-based. On the set-up: dose 10 mg/kg. Summed up:
(§2)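 C57BL/6 mice received antagonist or control 10 mg/kg sc, either with TLR9 agonist 0.25 mg/kg sc or up to 48 h before it. Serum IL-12 was measured 2 h after agonist. Two or three independent experiments; mean ± SEM, Student's t test versus PBS.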

Experiment [12] deals with Mus musculus. Description: Inhibition of 5'-TCTGACRTTCT-X-TCTTRCAGTCT-3'-induced IL12 production in C57BL/6 mouse pretreated before up to 48 hrs of induction at 10 mg/kg, sc. Set-up: dose 10 mg/kg. Type of experiment: functional, organism-based. Summed up:
as §2

In the case of `CO[C@@H]1[C@H](OP(=O)(S)OC[C@H]2O[C@@H](n3ccc(N)nc3=O)C[C@@H]2OP(=O)(S)OC[C@H]2O[C@@H](n3cnc4c(=O)[nH]c(N)nc43)C[C@@H]2OP(=O)(S)OC[C@H]2O[C@@H](n3cc(C)c(=O)[nH]c3=O)C[C@@H]2OP(=O)(S)OC[C@H]2O[C@@H](n3cc(C)c(=O)[nH]c3=O)C[C@@H]2OP(=O)(S)OC[C@H]2O[C@@H](n3ccc(N)nc3=O)C[C@@H]2OP(=O)(S)OC[C@H]2O[C@@H](n3cc(C)c(=O)[nH]c3=O)C[C@@H]2OP(=O)(S)OC[C@H]2O[C@@H](n3ccc(N)nc3=O)C[C@@H]2OP(=O)(S)OC[C@H]2O[C@@H](n3cc(C)c(=O)[nH]c3=O)C[C@@H]2OP(=O)(S)OC[C@H]2O[C@@H](n3cnc4c(=O)[nH]c(N)nc43)C[C@@H]2OP(=O)(S)OC[C@H]2O[C@@H](n3cc(C)c(=O)[nH]c3=O)C[C@@H]2O)[C@@H](COP(=O)(S)O[C@H]2[C@@H](OC)[C@H](n3cnc4c(=O)[nH]c(N)nc43)O[C@@H]2COP(=O)(S)O[C@H]2C[C@H](n3cc(C)c(=O)[nH]c3=O)O[C@@H]2COP(=O)(S)O[C@H]2C[C@H](n3ccc(N)nc3=O)O[C@@H]2COP(=O)(S)O[C@H]2C[C@H](n3cc(C)c(=O)[nH]c3=O)O[C@@H]2COP(=O)(S)O[C@H]2C[C@H](n3cnc4c(N)ncnc43)O[C@@H]2COP(=O)(S)O[C@H]2C[C@H](n3cc(C)c(=O)[nH]c3=O)O[C@@H]2COP(=O)(S)O[C@@H]2C[C@@H](n3ccc(N)nc3=O)O[C@H]2CO)O[C@H]1n1ccc(=O)[nH]c1=O` (stereo not given in full), the outcome (in experiment [1]; in the experiment with PBMC) was Active. Also, the outcome in experiment [2] was inactive.

As to `Cc1cn([C@H]2C[C@H](OP(=O)(S)OC[C@H]3O[C@@H](n4ccc(N)nc4=O)C[C@@H]3OP(=O)(S)OC[C@H]3O[C@@H](n4cc(C)c(=O)[nH]c4=O)C[C@@H]3OP(=O)(S)OC[C@H]3O[C@@H](n4cnc5c(=O)[nH]c(N)nc54)C[C@@H]3OP(=O)(S)OC[C@H]3O[C@@H](n4cnc5c(N)ncnc54)C[C@@H]3OP(=O)(S)OC[C@H]3O[C@@H](n4ccc(N)nc4=O)C[C@@H]3OP(=O)(S)OC[C@H]3O[C@@H](n4ccc5c(N)ncnc54)C[C@@H]3OP(=O)(S)OC[C@H]3O[C@@H](n4cc(C)c(=O)[nH]c4=O)C[C@@H]3OP(=O)(S)OC[C@H]3O[C@@H](n4cc(C)c(=O)[nH]c4=O)C[C@@H]3OP(=O)(S)OC[C@H]3O[C@@H](n4ccc(N)nc4=O)C[C@@H]3OP(=O)(S)OC[C@H]3O[C@@H](n4cc(C)c(=O)[nH]c4=O)C[C@@H]3OP(=O)(S)OCC(O)COP(=O)(S)O[C@H]3C[C@H](n4cc(C)c(=O)[nH]c4=O)O[C@@H]3COP(=O)(S)O[C@H]3C[C@H](n4ccc(N)nc4=O)O[C@@H]3COP(=O)(S)O[C@H]3C[C@H](n4cc(C)c(=O)[nH]c4=O)O[C@@H]3COP(=O)(S)O[C@H]3C[C@H](n4cc(C)c(=O)[nH]c4=O)O[C@@H]3COP(=O)(S)O[C@H]3C[C@H](n4ccc5c(=O)[nH]c(N)nc54)O[C@@H]3COP(=O)(S)O[C@H]3C[C@H](n4ccc(N)nc4=O)O[C@@H]3COP(=O)(S)O[C@H]3C[C@H](n4cnc5c(N)ncnc54)O[C@@H]3COP(=O)(S)O[C@H]3C[C@H](n4cnc5c(=O)[nH]c(N)nc54)O[C@@H]3COP(=O)(S)O[C@H]3C[C@H](n4cc(C)c(=O)[nH]c4=O)O[C@@H]3COP(=O)(S)O[C@H]3C[C@H](n4ccc(N)nc4=O)O[C@@H]3COP(=O)(S)O[C@H]3C[C@H](n4cc(C)c(=O)[nH]c4=O)O[C@@H]3CO)[C@@H](CO)O2)c(=O)[nH]c1=O` (stereo not given in full), the outcome (in the experiment on Mus musculus [3]; in experiment [4]; in the experiment with Mus musculus [5]; with Mus musculus [6]; with Mus musculus [7]; in the experiment on Mus musculus [8]) was Active. Further, the result (in the experiment with Mus musculus [9]; in [2]; in the experiment with Mus musculus [10]) was Active.

`CO[C@@H]1[C@H](OP(=O)(S)OC[C@H]2O[C@@H](n3cnc4c(N)ncnc43)[C@H](OC)[C@@H]2OP(=O)(S)OC[C@H]2O[C@@H](n3ccc(N)nc3=O)C[C@@H]2OP(=O)(S)OC[C@H]2O[C@@H](n3ccc(N)nc3=O)C[C@@H]2OP(=O)(S)OC[C@H]2O[C@@H](n3cc(C)c(=O)[nH]c3=O)C[C@@H]2OP(=O)(S)OC[C@H]2O[C@@H](n3cc(C)c(=O)[nH]c3=O)C[C@@H]2OP(=O)(S)OC[C@H]2O[C@@H](n3ccc(N)nc3=O)C[C@@H]2OP(=O)(S)OC[C@H]2O[C@@H](n3cc(C)c(=O)[nH]c3=O)C[C@@H]2OP(=O)(S)OC[C@H]2O[C@@H](n3ccc(N)nc3=O)C[C@@H]2OP(=O)(S)OC[C@H]2O[C@@H](n3cc(C)c(=O)[nH]c3=O)C[C@@H]2OP(=O)(S)OC[C@H]2O[C@@H](n3cnc4c(=O)[nH]c(N)nc43)C[C@@H]2OP(=O)(S)OC[C@H]2O[C@@H](n3cc(C)c(=O)[nH]c3=O)C[C@@H]2O)[C@@H](COP(=O)(S)O[C@H]2C[C@H](n3cc(C)c(=O)[nH]c3=O)O[C@@H]2COP(=O)(S)O[C@H]2[C@@H](O)[C@H](n3ccc(N)nc3=O)O[C@@H]2COP(=O)(S)O[C@H]2C[C@H](n3cc(C)c(=O)[nH]c3=O)O[C@@H]2COP(=O)(S)O[C@H]2C[C@H](n3cnc4c(N)ncnc43)O[C@@H]2COP(=O)(S)O[C@H]2C[C@H](n3cc(C)c(=O)[nH]c3=O)O[C@@H]2COP(=O)(S)O[C@@H]2C[C@@H](n3ccc(N)nc3=O)O[C@H]2CO)O[C@H]1n1ccc(N)nc1=O` (stereo not given in full): the result (in the experiment with Mus musculus [11]; in [2]; with Mus musculus [12]) was inactive.
